# OX1R antag-1: blocks the human orexin 1 receptor. O43613. OX1R-expressing cells, FRET antagonist read-out. inhibition, % at 6.6 µM. actives 1.8% (n = 330,000). AID 485270; in the data active means inhibition mostly above about 38%, no sharp cut-off; inactive means mostly below about 40%;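 further: 0% = agonist challenge alone and 100% = reference antagonist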
# Target sequence (O43613 whole entry, looked up): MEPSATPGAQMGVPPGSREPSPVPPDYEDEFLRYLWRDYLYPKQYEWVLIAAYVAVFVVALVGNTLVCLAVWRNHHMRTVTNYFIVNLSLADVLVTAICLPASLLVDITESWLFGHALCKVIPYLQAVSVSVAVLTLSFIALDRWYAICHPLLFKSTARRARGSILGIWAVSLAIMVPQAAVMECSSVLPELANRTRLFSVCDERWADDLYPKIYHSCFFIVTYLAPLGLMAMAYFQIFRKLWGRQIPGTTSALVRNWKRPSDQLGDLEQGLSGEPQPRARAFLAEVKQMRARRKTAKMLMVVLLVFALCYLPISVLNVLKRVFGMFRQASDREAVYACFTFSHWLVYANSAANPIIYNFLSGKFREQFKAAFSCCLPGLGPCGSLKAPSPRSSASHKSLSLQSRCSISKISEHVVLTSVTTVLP
# OX1R antag-2: antagonists of human orexin 1 receptor; actives 0.43% (n = 330,000); CHO/OX1R cells, Fluo-8 calcium fluorescence, orexin A; inhibition, % at 5 µM;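 active means inhibition above its plate's threshold, mean inhibition of all tested compounds on the plate plus 3 SD, cut at about 37% in these data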;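 further: 0% = orexin A challenge wells and 100% = SB-334867-A antagonist wells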
# GPR7 antag: antagonists of human GPR7 (neuropeptides B/W receptor 1); GPR7-expressing cells, fluorescence antagonist assay; inhibition, % at 4.4 µM; actives 1.1% (n = 290,000); in the data active means inhibition above about 16%, passing the limit was not always enough;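 further: cells stimulated with the agonist NPW; 0% = agonist with vehicle and 100% = vehicle without agonist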
# GalR3 antag: antagonists of human GalR3; actives 0.44% (n = 360,000); HEK293 GalR3-CNG cAMP membrane potential fluorescence; galR3 body fused to GalR1 C-terminus; AID 651719; O60755; inhibition, % at 3 µM;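 active means inhibition above the screen-wide average plus 3 SD, cut at about 13% in these data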;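 further: forskolin and galanin both at EC90 stimulate the cells; cAMP rise reported by CNG channel membrane potential dye signal; 0% = forskolin plus galanin with DMSO and 100% = forskolin alone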
# CHO parental Ca: counter-screen for OX1R antagonists: effect in parental CHO cells. AID 463079. actives 0.63% (n = 330,000). parental CHO-K1, ATP-induced calcium, Fluo-8 fluorescence. inhibition, % at 5.6 µM;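 active means inhibition above that plate's mean sample inhibition plus 3 SD, cut at about 26% in these data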;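 further: 0% = ATP-challenged DMSO wells and 100% = DMSO wells without ATP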
#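 Material: Parental CHO cells | Reagent: ATP | Compound dosing: Single nominal dose of 5.6 µM per compound | Detection: Intracellular calcium via Fluo-8 no-wash fluorescent dye | Read-out: % inhibition of ATP-induced calcium mobilization | Benchmarks: Low control ATP plus DMSO, high control DMSO only | Replicates: Singlicate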
# The depositor's hits bear a star; / = no result given. An excerpt weighted towards active compounds, which were near 3.1% of everything screened.
SMILES,OX1R antag-1,OX1R antag-2,GPR7 antag,GalR3 antag,CHO parental Ca
CCc1ccc(NC(=O)Cn2nc(C)n3cccc3c2=O)cc1,11.3,-17.1,-5.1,-7.0,2.9
O=C(CN1CCN(Cc2ccc(F)cc2)CC1)Nc1nc2ccccc2s1,13.0,-10.6,-9.9,-11.6,-8.8
O=[N+]([O-])c1ccc(S(=O)(=O)c2cccc(C(F)(F)F)c2)nc1,39.7,30.8,/,/,41.0*
O=C(Nc1ccc(Cl)cn1)C1CCCN1S(=O)(=O)c1cccc2ccccc12 (stereo not given),63.6*,2.5,-6.0,-5.4,-9.8
Cc1[nH]c2ccccc2c1/C=N/NC(=O)c1cc(C(C)C)[nH]n1,44.5*,0.6,-11.2,-2.0,-7.7
CC1CC(C)CN(CCCNC(=O)CCC(=O)N2CC(C)Oc3ccccc32)C1 (stereo not given),7.1,-27.4,4.3,/,-13.9
Cc1ccc(S(=O)(=O)N2CCCCC2)cc1C(=O)NCCc1ccccc1,7.9,-48.1,-11.3,1.0,-15.1
COc1ccc(/C=C2\CCCc3c2nc2ccccc2c3C(=O)O)cc1OC,63.1*,6.8,4.6,/,2.8
O=C(CN1C(=O)c2cccc([N+](=O)[O-])c2C1=O)OCC(=O)N1CCCCC1,30.6,-19.0,/,-4.3,0.1
CCN1C(=O)N[C@H]2C[C@H](C(=O)N3CCCC3)[C@H](C)[C@H](c3ccccc3)C[C@H]21,/,/,/,-1.7,/
COc1cccc(OC)c1OC(=O)c1ccccc1,/,/,/,-2.2,/
Cc1nn(CC(=O)NC(=O)NC2CCCCC2C)c(=O)c(C#N)c1C (stereo not given),5.9,-15.5,/,-2.0,-15.1
O=c1ccc2ccc(Oc3ccc([N+](=O)[O-])cc3[N+](=O)[O-])cc2o1,85.3*,-10.8,-1.4,/,-9.1
Nc1nc(-c2ccccc2)nc(-c2ccccc2O)n1,52.4*,7.0,-0.7,-11.7,-8.8
N#C/C(=C\c1ccccc1)C(=O)Nc1cccnc1,0.8,-4.9,-4.9,-6.8,2.6
COc1cccc(-c2nc(CS(=O)(=O)CC(=O)Nc3ccc(C(C)=O)cc3)c(C)o2)c1,9.0,-8.6,23.7,-7.8,-27.2
CCC(C)(C)n1nnnc1C(c1ccc(OC)c(OC)c1)N1CCN(c2ccccc2)CC1 (stereo not given),21.4,-20.1,17.5*,-5.8,-22.8
N#CC1=C2SCC(O)(c3ccccc3)N2C(=O)CC1c1ccccc1F (stereo not given),1.0,-29.3,-4.3,-6.0,-11.5
O=C1C(=O)c2ccccc2C(O)=C1c1ccccc1F,46.3*,-9.2,-0.5,-2.4,-8.3
CSCCC(NC(=O)c1ccc(Cl)cc1Cl)C(=O)N(C)Cc1nc2ccccc2c(=O)[nH]1 (stereo not given),/,/,/,-0.6,/
O=C(NCCCN1CCCC1=O)c1ccc(NS(=O)(=O)c2ccc(F)cc2)cc1,0.7,-16.5,/,-3.7,-7.5
COc1ccc(N=Nc2ccc(O)c3ncccc23)cc1,21.5,33.2,-7.1,-3.8,50.5*
CCOC(=O)C1CCN(Cc2nnc(-c3ccccc3C)o2)CC1,4.7,-8.5,-1.1,-10.2,-11.0
Cc1ccc(NC(=O)c2c(C(F)(F)F)nn(C)c2SCc2ccc(Cl)cc2)cc1C,16.3,14.7,-3.7,-8.6,26.6
O=C(CCc1nc(-c2ccccc2F)no1)Nc1ccc(Oc2ccccc2)cc1,54.9,62.0*,-6.6,-4.0,38.8*
SMILES,OX1R antag-1,OX1R antag-2,GPR7 antag,GalR3 antag,CHO parental Ca
COc1ccc(N(CC(=O)NCc2cccnc2)S(=O)(=O)c2ccccc2[N+](=O)[O-])c(OC)c1,10.0,-28.4,1.4,1.4,-7.8
N#CC1=C(N)C2=C(N3CCCCC3)CCCC2C1(C#N)C#N (stereo not given),20.3,-18.1,-7.0,/,10.5
CC1Cc2ccccc2N1C(=O)CCNS(=O)(=O)c1cccc2nsnc12 (stereo not given),60.4*,4.8,3.5,1.8,-27.3
O=C(C1=C(O)C(=O)N(CCc2ccccc2)C1c1ccncc1)c1cc2ccccc2o1 (stereo not given),33.0,-17.1,-10.4,-5.4,-9.6
Nc1ccc(-c2nnnn2-c2ccc(N)cc2)cc1,0.6,-12.7,-13.9,-4.5,27.8*
C=CCc1cccc(/C=N/NC(=O)C(C)Nc2ccc(C)cc2)c1O (stereo not given),7.2,-10.6,-6.0,-3.7,-15.2
Nc1nc(N)c(N=O)c(OCC2CCCCC2)n1,39.6*,-22.0,-24.3,/,-21.0
O=C(Nc1ccccc1)c1cccc(S(=O)(=O)Oc2ccc([N+](=O)[O-])cc2)c1,24.1,-5.2,25.7*,-0.1,0.6
Cc1sc2ccccc2c1CNC[C@H]1O[C@@H](n2cnc(C(N)=O)n2)[C@H](O)[C@@H]1O,/,/,/,-3.4,/
CCOC(=O)C(C)Sc1nc2c(c(=O)[nH]c(=O)n2C)n1CCc1ccccc1 (stereo not given),30.3,-5.3,23.2,-1.8,-17.2
CCCCSc1nc(C)cc(SCC(=O)N/N=C/c2cccc(OC)c2O)n1,69.8,57.0*,-13.4,0.7,34.2*
O=C(NCCN1C(=O)S/C(=C\c2ccc(Cl)cc2Cl)C1=O)C1=COCCO1,28.2,-34.2,/,2.5,-2.5
COc1cc(/C=C/CNC[C@H]2O[C@@H](n3ccc(=O)[nH]c3=O)[C@H](O)[C@@H]2O)ccc1O,/,/,/,-5.0,/
COc1ccc(CCNC(=O)COc2ccc(S(=O)(=O)NC(C)C)cc2Cl)cc1OC,47.5*,16.4,-8.9,/,-5.0
Cc1[nH]c2ccccc2c1/C=N/Nc1ccc([N+](=O)[O-])cc1,17.1,52.5*,1.3,-5.1,56.8*
Cc1cc(O)c(N)c(C)c1Cl,53.5*,-21.6,-5.3,-2.9,-13.7
CCOC(=O)/C(=C\C=C1/Sc2cc(OCC)c(OCC)cc2N1CC)C(C)=O,9.1,91.4*,10.6,-10.4,68.8*
Cc1ccccc1OCC(=O)N1N=C(C(F)(F)F)CC1(O)C(C)(C)C (stereo not given),23.2,17.3,-12.1,-4.3,33.0*
COc1cc(C=CC(=O)c2cc(OC)c(OC)c(OC)c2)cc(OC)c1OC,/,/,/,-3.0,/
O=C(Nc1ccccc1NS(=O)(=O)c1ccc(F)cc1)C1CCCC1,62.7*,2.3,-7.0,9.1,-16.5
O=C(N=C1N=C2C=CC(Br)=CN2Cc2ccccc21)c1ccc([N+](=O)[O-])cc1[N+](=O)[O-],45.2*,-18.3,-6.2,0.5,-2.8
CCn1c(Cc2cccs2)nnc1SCC(=O)NC(C)(C)C,0.9,-18.2,1.9,-2.2,-10.4
O=C(N[C@H](C(=O)N1CCC[C@H]1C(=O)NC1CCCC1)c1ccccc1)C1CC1,/,/,/,-7.2,/
COCc1nnc(NC(=O)c2cccc(NC(=O)c3ccccc3)c2)s1,35.1,-16.8,-11.5,-1.8,-14.7
Cc1cc2c(cc1C)NC(CC(=O)NCc1ccccc1)C(=O)N2 (stereo not given),35.5*,2.5,7.4,-4.5,-14.5

# High-throughput results deposited in PubChem by The Scripps Research Institute Molecular Screening Center.
